The record followed here is ChEMBL document CHEMBL1149315, “Insertion of an aspartic acid moiety into cyclic pseudopeptides: synthesis and biological characterization of potent antagonists for the human Tachykinin NK-2 receptor” (J Med Chem, 2004).

One experiment addresses T1, Substance-K receptor (Homo sapiens, UniProt P21452).
T1 sequence (P21452 whole entry): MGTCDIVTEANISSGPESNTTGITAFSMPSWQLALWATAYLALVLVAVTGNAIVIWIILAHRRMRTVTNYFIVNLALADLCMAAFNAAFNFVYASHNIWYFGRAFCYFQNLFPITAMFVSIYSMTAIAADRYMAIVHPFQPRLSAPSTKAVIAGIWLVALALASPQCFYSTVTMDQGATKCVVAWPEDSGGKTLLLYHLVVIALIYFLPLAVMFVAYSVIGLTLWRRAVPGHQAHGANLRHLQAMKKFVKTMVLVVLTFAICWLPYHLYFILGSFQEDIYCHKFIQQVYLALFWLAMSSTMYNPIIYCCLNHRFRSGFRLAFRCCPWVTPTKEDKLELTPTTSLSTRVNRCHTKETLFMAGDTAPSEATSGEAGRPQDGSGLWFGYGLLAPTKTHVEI
The experiment in a line: Displacement of [125I]neurokinin A from human NK2 receptor expressed in CHOK1 cells. The experiment is classed as cell-based, CHO-K1. In outline:
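Competition binding was run on membranes of cells stably transfected with the human receptor: U-373MG for NK-1, CHO-K1 for NK-2 and NK-3. NK-1 used [3H][Sar9]SP sulfone at 1.2 nM. Affinity is given as pKi (−log Ki).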
In general terms: Displacement assays read how much labelled ligand stays bound in the presence of the test substance.

Experiment [1] deals with T2, Substance-K receptor (Rattus norvegicus) (UniProt P16610).
T2 sequence (whole entry): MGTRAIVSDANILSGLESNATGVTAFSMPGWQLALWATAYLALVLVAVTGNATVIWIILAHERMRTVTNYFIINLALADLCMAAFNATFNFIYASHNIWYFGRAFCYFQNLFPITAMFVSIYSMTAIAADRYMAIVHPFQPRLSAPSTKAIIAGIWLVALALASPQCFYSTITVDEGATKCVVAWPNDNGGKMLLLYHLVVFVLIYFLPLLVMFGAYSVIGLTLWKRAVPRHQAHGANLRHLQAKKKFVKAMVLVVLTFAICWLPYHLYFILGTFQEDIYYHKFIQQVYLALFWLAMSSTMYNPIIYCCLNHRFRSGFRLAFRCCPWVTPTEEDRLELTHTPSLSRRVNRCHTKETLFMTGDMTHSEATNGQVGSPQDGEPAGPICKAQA
The experiment in a line: Antagonist activity at NK2 receptor in rat urinary bladder assessed as effect on beta-Ala8]NKA(4-10)-induced mechanical activity. The experiment is classed as functional. Particulars: filed as antagonist. In outline: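 Isolated smooth muscle strips were held in oxygenated (96% O2/4% CO2) Krebs–Henseleit at NaCl 119, NaHCO3 25, KH2PO4 1.2, MgSO4 1.5, CaCl2 2.5, KCl 4.7 and glucose 11 mM. Cumulative agonist concentration–response curves were run after 15 min antagonist incubation. pKB = log(dose ratio − 1) − log[antagonist], as the mean of individual values.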

Regarding `O=C1C[C@@H](NC2CCS(=O)(=O)CC2)C(=O)NC[C@@H](Cc2ccccc2)NC(=O)[C@H](Cc2ccccc2)NC(=O)[C@H](Cc2c[nH]c3ccccc23)N1`, at Substance-K receptor, the Ki is given as 0.158 nM (antagonist). The pKb in experiment [1] was 9.3.

For `CC(=O)N[C@H]1[C@H](NC(=O)CCC(=O)N[C@@H]2CC(=O)N[C@@H](Cc3c[nH]c4ccccc34)C(=O)N[C@@H](Cc3ccccc3)C(=O)N[C@H](Cc3ccccc3)CNC2=O)O[C@H](CO)C(O)[C@@H]1O` (single isomer, unassigned), the Ki on Substance-K receptor is on record as 1.58 nM (antagonist). In addition, the negative-log Kb (pKb) in experiment [1] was 7.6.

`O=C1C[C@H](NC2CCOCC2)C(=O)N[C@@H](Cc2c[nH]c3ccccc23)C(=O)N[C@@H](Cc2ccccc2)C(=O)N[C@H](Cc2ccccc2)CN1`: the Ki at Substance-K receptor is given as 6.31 nM (antagonist). Besides, in experiment [1], the pKb is 7.8.

Turning to `CC(=O)N[C@@H]1[C@@H](O)[C@H](O)[C@@H](CO)O[C@H]1NC(=O)C[C@H](NC(C)=O)C(=O)N[C@@H]1CC(=O)N[C@@H](Cc2c[nH]c3ccccc23)C(=O)N[C@@H](Cc2ccccc2)C(=O)N[C@H](Cc2ccccc2)CNC1=O`, the Ki at Substance-K receptor was 25.1 nM (antagonist). The pKb in experiment [1] was 7.7.

As for `O=C1C[C@@H](NC(=O)CN2CCOCC2)C(=O)NC[C@@H](Cc2ccccc2)NC(=O)[C@H](Cc2ccccc2)NC(=O)[C@H](Cc2c[nH]c3ccccc23)N1`, the negative logarithm of the Kb (pKb) in experiment [1] was 8.5.

For the molecule `NC1CCN([C@@H]2CC(=O)N[C@@H](Cc3c[nH]c4ccccc34)C(=O)N[C@@H](Cc3ccccc3)C(=O)N[C@H](Cc3ccccc3)CNC2=O)CC1`, on Substance-K receptor, the Ki is listed as 5.01 nM (antagonist). Moreover, in experiment [1], the pKb was 8.5.

`CS(=O)(=O)N1CCN([C@@H]2CC(=O)N[C@@H](Cc3c[nH]c4ccccc34)C(=O)N[C@@H](Cc3ccccc3)C(=O)N[C@H](Cc3ccccc3)CNC2=O)CC1`: the Ki at Substance-K receptor is 3.16 nM (antagonist). In addition, the pKb in experiment [1] was 9.3.

Turning to `O=C1C[C@@H](NC2CC[S+]([O-])CC2)C(=O)NC[C@@H](Cc2ccccc2)NC(=O)[C@H](Cc2ccccc2)NC(=O)[C@H](Cc2c[nH]c3ccccc23)N1` (stereo not given in full), the Ki at Substance-K receptor was 0.0251 nM (antagonist). Besides, the pKb in experiment [1] was 9.1.

With `CN(C1CCOCC1)[C@@H]1CC(=O)N[C@@H](Cc2c[nH]c3ccccc23)C(=O)N[C@@H](Cc2ccccc2)C(=O)N[C@H](Cc2ccccc2)CNC1=O`, the inhibition constant Ki at Substance-K receptor is 0.158 nM (antagonist). Also, the pKb in experiment [1] was 8.8.

For the molecule `NS(=O)(=O)N1CCC(N[C@@H]2CC(=O)N[C@@H](Cc3c[nH]c4ccccc34)C(=O)N[C@@H](Cc3ccccc3)C(=O)N[C@H](Cc3ccccc3)CNC2=O)CC1`, on Substance-K receptor, the inhibition constant Ki was 0.0501 nM (antagonist). For the same molecule, the pKb in experiment [1] was 9.5.

In the case of `O=C1C[C@@H](NC2CCSCC2)C(=O)NC[C@@H](Cc2ccccc2)NC(=O)[C@H](Cc2ccccc2)NC(=O)[C@H](Cc2c[nH]c3ccccc23)N1`, on Substance-K receptor, the Ki was 0.1 nM (antagonist). The pKb in experiment [1] was 7.8.

Regarding `O=C1CC(NC(=O)[C@@H](O)[C@H](O)[C@@H](O[C@@H]2O[C@H](CO)[C@H](O)[C@H](O)[C@H]2O)[C@@H](O)CO)C(=O)NC[C@@H](Cc2ccccc2)NC(=O)[C@H](Cc2ccccc2)NC(=O)[C@H](Cc2c[nH]c3ccccc23)N1` (stereo not given in full), the inhibition constant (Ki) on Substance-K receptor is on record as 3.98 nM (antagonist). Further, in experiment [1], the pKb is 8.7.

As to `O=C1C[C@@H](NC[C@H](O)[C@@H](O)[C@H](O[C@@H]2O[C@H](CO)[C@H](O)[C@H](O)[C@H]2O)[C@H](O)CO)C(=O)NC[C@@H](Cc2ccccc2)NC(=O)[C@H](Cc2ccccc2)NC(=O)[C@H](Cc2c[nH]c3ccccc23)N1`, the inhibition constant (Ki) at Substance-K receptor was 1.26 nM (antagonist). Further, in experiment [1], the pKb was 8.2.

`O=C1C[C@@H](NC(=O)CN2CCC(N3CC[S+]([O-])CC3)CC2)C(=O)NC[C@@H](Cc2ccccc2)NC(=O)[C@H](Cc2ccccc2)NC(=O)[C@H](Cc2c[nH]c3ccccc23)N1`: the inhibition constant Ki on Substance-K receptor is given as 0.251 nM (antagonist). For the same molecule, the negative-log Kb (pKb) in experiment [1] is 9.

For the molecule `CC(=O)N[C@@H](CN[C@@H]1CC(=O)N[C@@H](Cc2c[nH]c3ccccc23)C(=O)N[C@@H](Cc2ccccc2)C(=O)N[C@H](Cc2ccccc2)CNC1=O)[C@@H](O)[C@H](O)[C@H](O)CO`, the inhibition constant (Ki) on Substance-K receptor is 2 nM (antagonist). Besides, the pKb in experiment [1] was 8.1.

On to `O=C1C[C@@H](N2CCC(N3CCCCC3)CC2)C(=O)NC[C@@H](Cc2ccccc2)NC(=O)[C@H](Cc2ccccc2)NC(=O)[C@H](Cc2c[nH]c3ccccc23)N1`, for which the Ki on Substance-K receptor is 0.2 nM (antagonist). In experiment [1], the pKb is 8.9.

As to `O=C1C[C@@H](NC[C@H](O)[C@H](O)[C@@H](O[C@H]2O[C@H](CO)[C@@H](O[C@@H]3O[C@@H](CO)[C@H](O)[C@@H](O)[C@@H]3O)[C@H](O)[C@H]2O)[C@H](O)CO)C(=O)NC[C@@H](Cc2ccccc2)NC(=O)[C@H](Cc2ccccc2)NC(=O)[C@H](Cc2c[nH]c3ccccc23)N1`, the Ki on Substance-K receptor is reported as 0.501 nM (antagonist). In addition, the negative logarithm of the Kb (pKb) in experiment [1] was 8.5.

`O=C1CCC(=O)N[C@@H](Cc2c[nH]c3ccccc23)C(=O)N[C@@H](Cc2ccccc2)C(=O)N[C@H](Cc2ccccc2)CN1`: the pKb in experiment [1] is 8.3.

In the case of `CN1CCN(CC(=O)N[C@@H]2CC(=O)N[C@@H](Cc3c[nH]c4ccccc34)C(=O)N[C@@H](Cc3ccccc3)C(=O)N[C@H](Cc3ccccc3)CNC2=O)CC1`, at Substance-K receptor, the Ki was 1.58 nM (antagonist). Also, the negative logarithm of the Kb (pKb) in experiment [1] was 8.5.

As to `CN1CCN([C@@H]2CC(=O)N[C@@H](Cc3c[nH]c4ccccc34)C(=O)N[C@@H](Cc3ccccc3)C(=O)N[C@H](Cc3ccccc3)CNC2=O)CC1`, at Substance-K receptor, the Ki is 0.398 nM (antagonist). For the same molecule, the pKb in experiment [1] was 9.2.

`O=C1C[C@@H](N2CCC(N3CCOCC3)CC2)C(=O)NC[C@@H](Cc2ccccc2)NC(=O)[C@H](Cc2ccccc2)NC(=O)[C@H](Cc2c[nH]c3ccccc23)N1`: the Ki at Substance-K receptor was 0.2 nM (antagonist). For the same molecule, the negative logarithm of the Kb (pKb) in experiment [1] is 8.9.

Take `CS(=O)(=O)N1CCC(N[C@@H]2CC(=O)N[C@@H](Cc3c[nH]c4ccccc34)C(=O)N[C@@H](Cc3ccccc3)C(=O)N[C@H](Cc3ccccc3)CNC2=O)CC1`: on Substance-K receptor, the inhibition constant Ki is 0.0631 nM (antagonist). The pKb in experiment [1] is 9.5.

For the molecule `CC(=O)N1CCN([C@@H]2CC(=O)N[C@@H](Cc3c[nH]c4ccccc34)C(=O)N[C@@H](Cc3ccccc3)C(=O)N[C@H](Cc3ccccc3)CNC2=O)CC1`, the inhibition constant Ki at Substance-K receptor is listed as 0.126 nM (antagonist). Also, the negative logarithm of the Kb (pKb) in experiment [1] was 9.6.

As to `CN1CCC(N[C@@H]2CC(=O)N[C@@H](Cc3c[nH]c4ccccc34)C(=O)N[C@@H](Cc3ccccc3)C(=O)N[C@H](Cc3ccccc3)CNC2=O)CC1`, the inhibition constant (Ki) on Substance-K receptor is given as 0.2 nM (antagonist). For the same molecule, the pKb in experiment [1] was 9.

For the molecule `NC(=O)C1CCN(CC(=O)N[C@@H]2CC(=O)N[C@@H](Cc3c[nH]c4ccccc34)C(=O)N[C@@H](Cc3ccccc3)C(=O)N[C@H](Cc3ccccc3)CNC2=O)CC1`, on Substance-K receptor, the inhibition constant (Ki) is given as 0.501 nM (antagonist). Further, the pKb in experiment [1] was 9.2.

Turning to `O=C1C[C@@H](NC(=O)CN2CC[S+]([O-])CC2)C(=O)NC[C@@H](Cc2ccccc2)NC(=O)[C@H](Cc2ccccc2)NC(=O)[C@H](Cc2c[nH]c3ccccc23)N1`, the Ki on Substance-K receptor is 0.316 nM (antagonist). In experiment [1], the pKb was 8.7.

Consider `O=C1C[C@@H](NC[C@H](O)[C@@H](O)[C@H](O)[C@H](O)CO)C(=O)NC[C@@H](Cc2ccccc2)NC(=O)[C@H](Cc2ccccc2)NC(=O)[C@H](Cc2c[nH]c3ccccc23)N1`, for which the inhibition constant Ki at Substance-K receptor is 0.398 nM (antagonist). Besides, the pKb in experiment [1] is 8.8.

In the case of `O=C1C[C@@H](NC(=O)CN2CCC[C@H]2CO)C(=O)NC[C@@H](Cc2ccccc2)NC(=O)[C@H](Cc2ccccc2)NC(=O)[C@H](Cc2c[nH]c3ccccc23)N1`, the Ki at Substance-K receptor was 0.316 nM (antagonist). Moreover, the pKb in experiment [1] was 8.9.

With `O=C1C[C@@H](NC2CCOCC2)C(=O)N[C@@H](Cc2c[nH]c3ccccc23)C(=O)N[C@@H](Cc2ccccc2)C(=O)N[C@H](Cc2ccccc2)CN1`, on Substance-K receptor, the inhibition constant (Ki) is listed as 7.94 nM (antagonist). The pKb in experiment [1] was 7.4.

Regarding `O=C1C[C@@H](NC(=O)CN2CCC(O)CC2)C(=O)NC[C@@H](Cc2ccccc2)NC(=O)[C@H](Cc2ccccc2)NC(=O)[C@H](Cc2c[nH]c3ccccc23)N1`, the Ki on Substance-K receptor is 0.126 nM (antagonist). Besides, the pKb in experiment [1] was 9.1.

Consider `O=C1C[C@@H](NC[C@H](O)[C@@H](O)[C@@H](O[C@H]2O[C@H](CO)[C@@H](O)[C@H](O)[C@H]2O)[C@H](O)CO)C(=O)NC[C@@H](Cc2ccccc2)NC(=O)[C@H](Cc2ccccc2)NC(=O)[C@H](Cc2c[nH]c3ccccc23)N1`, for which the inhibitory constant (Ki) on Substance-K receptor is listed as 0.631 nM (antagonist). The pKb in experiment [1] is 8.5.

A word on the Ki: it is the dissociation constant of the complex between target and ligand, obtained from inhibition or displacement. What is called pKb is the Kb on a negative log10 scale, so that one unit is a factor of ten.
